Screening data: PubChem, The Scripps Research Institute Molecular Screening Center
PLCg1 inh = blocks human PLC-gamma1 enzyme activity; P19174; purified PLC-gamma1, fluorogenic substrate, fluorescence; inhibition, % at 12.2 µM; 370,000 tested, 0.84% active; in the data active = inhibition above about 9.5%
ADAM10 inh = inhibits human ADAM10 | O14672 | recombinant ADAM10, EDANS/DABCYL FRET peptide cleavage, 3 h | inhibition, % at 7 µM | 370,000 tested, 0.62% active | AID 720582;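 active = inhibition above a per-campaign cutoff equal to the mean of compounds falling between control-based bounds plus 3 SD, cut at about 20% in these data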;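 also: 0% = DMSO wells while the 100% control is not disclosed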
Tn6 DDE FP = disrupts Tn6 cyclic peptide binding to fibrin D-Dimer-E complex; P02675; Fibrin DD(E) TRITC-Tn6 fluorescence polarization displacement; inhibition, % at 8.3 µM; 370,000 tested, 0.21% active;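 active = inhibition above a per-campaign cutoff: mean of compounds within control limits plus 3 SD, cut at about 15% in these data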;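 also: 0% = median of all compound wells on the plate and 100% = blocking peptide control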
PLC-beta3 inh = PLC-beta3 (human) inhibition, primary screen; Q01970; Purified PLC-beta3, fluorogenic substrate, fluorescence; inhibition, % at 12.2 µM; 370,000 tested, 0.18% active; in the data active = inhibition above about 11%;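 also: 0% = median of compound wells on plate and 100% = full blocker control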
Target sequence (Q01970 whole entry, looked up): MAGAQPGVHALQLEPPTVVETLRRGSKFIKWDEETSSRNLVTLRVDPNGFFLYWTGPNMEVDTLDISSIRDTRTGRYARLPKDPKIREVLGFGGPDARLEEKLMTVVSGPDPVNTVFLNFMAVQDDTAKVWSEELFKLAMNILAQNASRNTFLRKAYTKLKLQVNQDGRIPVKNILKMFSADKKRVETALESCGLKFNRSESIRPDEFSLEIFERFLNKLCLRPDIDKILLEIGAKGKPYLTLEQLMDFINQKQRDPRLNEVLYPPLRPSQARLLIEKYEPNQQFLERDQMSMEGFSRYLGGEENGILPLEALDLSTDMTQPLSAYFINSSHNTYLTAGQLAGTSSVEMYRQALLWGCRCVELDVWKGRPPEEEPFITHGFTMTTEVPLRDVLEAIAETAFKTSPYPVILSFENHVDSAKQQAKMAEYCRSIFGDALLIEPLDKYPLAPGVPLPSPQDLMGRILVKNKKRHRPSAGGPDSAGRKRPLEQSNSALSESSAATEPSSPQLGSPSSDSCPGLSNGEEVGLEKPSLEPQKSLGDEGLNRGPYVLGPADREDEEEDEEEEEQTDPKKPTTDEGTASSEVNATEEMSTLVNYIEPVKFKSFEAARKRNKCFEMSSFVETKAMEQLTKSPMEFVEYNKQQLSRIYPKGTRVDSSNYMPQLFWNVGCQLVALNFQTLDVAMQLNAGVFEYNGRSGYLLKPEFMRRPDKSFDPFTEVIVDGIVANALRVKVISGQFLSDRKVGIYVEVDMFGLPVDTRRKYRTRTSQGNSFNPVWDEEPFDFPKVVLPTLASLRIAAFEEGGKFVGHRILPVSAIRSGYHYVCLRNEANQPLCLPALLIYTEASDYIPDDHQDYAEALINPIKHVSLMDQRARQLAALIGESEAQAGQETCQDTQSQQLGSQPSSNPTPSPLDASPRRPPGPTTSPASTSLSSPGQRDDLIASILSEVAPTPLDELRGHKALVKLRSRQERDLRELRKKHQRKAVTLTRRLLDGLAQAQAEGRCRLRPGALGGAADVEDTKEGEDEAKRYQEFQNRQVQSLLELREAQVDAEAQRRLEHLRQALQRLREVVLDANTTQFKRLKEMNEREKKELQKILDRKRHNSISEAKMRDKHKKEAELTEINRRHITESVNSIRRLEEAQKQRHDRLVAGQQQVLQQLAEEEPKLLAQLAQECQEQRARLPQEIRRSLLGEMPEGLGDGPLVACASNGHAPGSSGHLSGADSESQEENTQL
Tn7 DDE FP = inhibitors of Tn7 peptide binding to human fibrin DD(E); P02675; FP displacement of FITC-Tn7 peptide from fibrin DD(E); 0% = median of compound wells per plate; 370,000 tested, 0.13% active; AID 720508; inhibition, % at 8.3 µM;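 active = inhibition above the mean of compounds falling within the control limits plus 3 SD of them, cut at about 14% in these data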;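 also: 0% = plate median of compound wells and 100% = 10 µM Aha-Tn7 peptide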
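Assay system: Human clot-derived fibrin DD(E) complex | Buffer or medium: Tris/NaCl/CaCl2 buffer, pH 7.8 | Repeats: One replicate per compound | Benchmarks: Aha-Tn7 high control | Measure: % inhibition scaled between sample-field median and high-control FP | Schedule: 10 min plus 3 h, room temperature | Signal: Fluorescence polarization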
ADAM17 inh = inhibits human ADAM17 | AID 720648 | 370,000 tested, 0.83% active | recombinant ADAM17, EDANS/DABCYL FRET peptide cleavage | P78536 | inhibition, % at 6.95 µM;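 active = inhibition above the mean of compounds lying between control limits plus 3 SD, set per campaign, cut at about 8.5% in these data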;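 also: 0% = DMSO-only wells as the low control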
ADAM10 confirm = human ADAM10 inhibition, confirmation | inhibition, % at 6.95 µM | ADAM10 QFRET peptide cleavage, EDANS fluorescence | shares compounds with ADAM10 inh | 2,100 tested, 1% active;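 active = inhibition above about 20% chosen separately for each screening run, limit read from the data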;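 also: 0% = DMSO wells and 100% = marimastat wells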
ADAM17 ctr = ADAM17 inhibition, counter-screen for ADAM10 exosite hits; ADAM17 QFRET peptide cleavage, EDANS fluorescence; 2,100 tested, 0.5% active; AID 743214; shares compounds with ADAM10 inh; inhibition, % at 6.95 µM;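 active = mean triplicate inhibition above the solvent-only control wells' mean plus 3 SD, cut at about 12% in these data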;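 also: 0% = DMSO wells and 100% = marimastat wells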
ADAM10 counter = inhibits human ADAM10 in ADAM17 exosite counter-screen | AID 743256 | shares compounds with ADAM17 inh | 2,900 tested, 47% active | recombinant ADAM10, EDANS/DABCYL FRET peptide cleavage, 3 h | inhibition, % at 6.95 µM;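 active = mean inhibition over the triplicate runs exceeds the activity threshold set in the earlier primary screen, cut at about 20% in these data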;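 also: 0% = DMSO wells and 100% = marimastat wells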
ADAM17 confirm = confirmation of inhibitors of human ADAM17. recombinant ADAM17, EDANS/DABCYL QFRET peptide cleavage. 2,900 tested, 65% active. inhibition, % at 6.95 µM. shares compounds with ADAM17 inh;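 active = mean inhibition across replicates above the hit cutoff set in the primary screen, cut at about 8.5% in these data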;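 also: 0% = DMSO wells and 100% = marimastat wells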
Active calls of the source: *. Shown are actives, neighbours in structure and some others; about 2.3% of the full set was active somewhere.

COc1ccc(C(=O)OCC(=O)NCc2ccco2)cc1S(=O)(=O)N1CCN(c2cccc(Cl)c2)CC1 was read as PLCg1 inh 1, ADAM10 inh 29*, Tn6 DDE FP -10, PLC-beta3 inh 9, Tn7 DDE FP -2, ADAM17 inh 17*, ADAM10 confirm 9, ADAM17 ctr 2, ADAM10 counter 28* and ADAM17 confirm 18*.
`C[C@@H]1ON(C)[C@H]2C[C@H]3c4[nH]c5c(-c6ccccc6F)cccc5c4CCN3C[C@@H]12` gave PLCg1 inh -58, ADAM10 inh -33, Tn6 DDE FP 8, PLC-beta3 inh -84, Tn7 DDE FP 4 and ADAM17 inh -9.
For CC(=O)c1c(C)[nH]c(C(=O)Nc2ccccc2C)c1C the results were PLCg1 inh 2, ADAM10 inh -2, Tn6 DDE FP 5, PLC-beta3 inh -2, Tn7 DDE FP 7 and ADAM17 inh -6.
Screening CCc1c(C#N)c(SCCC(=O)Nc2ccc(F)cc2)nc2c1C(=O)CC(C)(C)C2 returned PLCg1 inh 4, ADAM10 inh 31*, Tn6 DDE FP -5, PLC-beta3 inh 2, Tn7 DDE FP 4, ADAM17 inh 10.0*, ADAM10 confirm 6, ADAM17 ctr 2, ADAM10 counter 33* and ADAM17 confirm 13*.
For CC1(Cc2ccc3c(c2)OCO3)C(=O)Nc2ccc(-c3cccc(C(F)(F)F)c3)cc21 (centres undefined) the results were PLCg1 inh 3, ADAM10 inh -11, Tn6 DDE FP 1, PLC-beta3 inh -5, Tn7 DDE FP 2 and ADAM17 inh 4.
Screening O=C(O)c1cnccn1 returned PLCg1 inh 2, ADAM10 inh 4, Tn6 DDE FP -7, PLC-beta3 inh -1, Tn7 DDE FP 4 and ADAM17 inh -4.
`CN(C)S(=O)(=O)c1cccc(NC(=O)COC(=O)c2cccc(S(=O)(=O)N3CCc4ccccc4C3)c2)c1` gave PLCg1 inh 8, ADAM10 inh 23*, Tn6 DDE FP 3, PLC-beta3 inh 3, Tn7 DDE FP 0, ADAM17 inh 11*, ADAM10 confirm 7, ADAM17 ctr 2, ADAM10 counter 16 and ADAM17 confirm 12*.
For COCCN=c1scc(-c2cc(OC)c(OC)c(OC)c2)n1/N=C/c1c(C)[nH]c2ccccc12 the results were PLCg1 inh -37, ADAM10 inh 26*, Tn6 DDE FP -6, PLC-beta3 inh -49, Tn7 DDE FP -6, ADAM17 inh 17*, ADAM10 confirm 18, ADAM17 ctr 8, ADAM10 counter 7 and ADAM17 confirm 17*.
Screening COc1ccc(S(=O)(=O)Nc2ccc(CC#N)cc2)cc1 returned PLCg1 inh -1, ADAM10 inh 5, Tn6 DDE FP 10, PLC-beta3 inh -1, Tn7 DDE FP 5 and ADAM17 inh -1.
For CCn1c(Cn2nnc(-c3ccccc3)n2)nnc1SCc1ccc(Cl)c(Cl)c1 the results were PLCg1 inh 4, ADAM10 inh 26*, Tn6 DDE FP -4, PLC-beta3 inh 2, Tn7 DDE FP 6, ADAM17 inh 9.1*, ADAM10 confirm 8, ADAM17 ctr 2, ADAM10 counter 32* and ADAM17 confirm 18*.
For COc1ccc(CN2C(=O)[C@H]3Cc4c([nH]c5ccccc45)C(C)(C)N3C2=O)cc1 the results were PLCg1 inh -3, ADAM10 inh 22*, Tn6 DDE FP -6, PLC-beta3 inh -2, Tn7 DDE FP 4, ADAM17 inh 8.9*, ADAM10 confirm 4, ADAM17 ctr 1, ADAM10 counter 30* and ADAM17 confirm 17*.
Screening COc1ccccc1N1CCN(S(=O)(=O)c2ccc3c(c2)CCC(=O)N3)CC1 returned PLCg1 inh 1, ADAM10 inh 6, Tn6 DDE FP 0, PLC-beta3 inh 0, Tn7 DDE FP 5 and ADAM17 inh 1.
CCOC1=C2[C@@H](CN(S(=O)(=O)c3ccc(C)cc3)[C@H]2c2cccc3ccccc23)[C@H]2C(=O)N(Cc3ccccc3)C(=O)[C@H]2C1 was read as PLCg1 inh 2, ADAM10 inh 25*, Tn6 DDE FP -10, PLC-beta3 inh 0, Tn7 DDE FP 3, ADAM17 inh 8.8*, ADAM10 confirm 8, ADAM17 ctr 2, ADAM10 counter 21* and ADAM17 confirm 14*.
For COc1ccc(N2C[C@H](C)[C@@H](CC(=O)Nc3ccccc3)C2=O)cc1 the results were PLCg1 inh 1, ADAM10 inh -6, Tn6 DDE FP 0, PLC-beta3 inh 2, Tn7 DDE FP -4 and ADAM17 inh -2.
COc1ccc(OCCC(=O)OCC(=O)Nc2cccc(S(=O)(=O)N3CCCCC3)c2)cc1 was read as PLCg1 inh 2, ADAM10 inh -2, Tn6 DDE FP 4, PLC-beta3 inh 1, Tn7 DDE FP -6 and ADAM17 inh 2.
CC(C)CC(C(=O)OCC(=O)Nc1cccc(Cl)c1)N1C(=O)C2CC=CCC2C1=O (centres undefined) was read as PLCg1 inh 8, ADAM10 inh 35*, Tn6 DDE FP 2, PLC-beta3 inh 9, Tn7 DDE FP -5, ADAM17 inh 17*, ADAM10 confirm 3, ADAM17 ctr 0, ADAM10 counter 27* and ADAM17 confirm 11*.
C=CCN1C(=O)[C@H](CC(=O)NCc2ccc(OC)c(OC)c2)[C@@]2(C(=O)OCC)CCCC=C12 was read as PLCg1 inh 0, ADAM10 inh -4, Tn6 DDE FP 3, PLC-beta3 inh 0, Tn7 DDE FP 6 and ADAM17 inh -9.
For CC(C)(C)C(=O)Nc1ccc(Sc2ccc([N+](=O)[O-])cc2)cc1 the results were PLCg1 inh 9, ADAM10 inh 13, Tn6 DDE FP 3, PLC-beta3 inh -2, Tn7 DDE FP 3 and ADAM17 inh 6.
COc1ccc(S(=O)(=O)N2CCN(C3CCCCCCC3)CC2)cc1 was read as PLCg1 inh 1, ADAM10 inh 3, Tn6 DDE FP -3, PLC-beta3 inh 2, Tn7 DDE FP 5 and ADAM17 inh -2.
